In brackets after ≈: the same amount, converted by molar mass.
Assays:
[1] = system: Salmonella typhimurium; test: Antibacterial activity against Salmonella Typhimurium after 18 hrs by macro-dilution test; assay type: functional, Salmonella enterica subsp. enterica serovar Typhimurium; details: Salmonella enterica
In short: (§1)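 Tube macro-dilution. Compounds in DMSO serially diluted to final […]. 24 h old inoculum added to each tube. Standard inoculum […]. Incubated 18 h at 37 °C. MIC is the lowest concentration with no visible growth, read visually. DMSO negative and amoxicillin positive controls.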

[2] = system: Escherichia coli; test: Antibacterial activity against Escherichia coli measured at MIC after 18 hrs by halo zone test; assay type: functional
In short: (§2)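 Disk diffusion. Strains subcultured 18 h at 37 °C in BHI, then suspended in saline by McFarland to about 10⁵ CFU/mL. Suspension mixed 1:1 with antibiotic agar at 40 °C and plated. 6.0 mm paper disks loaded with dilutions from a DMSO stock (1 mg per 100 of DMSO). Incubated 18 h at 36 °C. Inhibition zone (mm) measured at the MIC. Amoxicillin and DMSO disks as controls.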

[3] = system: Staphylococcus aureus; test: Antibacterial activity against Staphylococcus aureus measured at MIC after 18 hrs by halo zone test; assay type: functional; in short: as §2
[4] = system: Staphylococcus aureus; test: Antibacterial activity against Staphylococcus aureus after 18 hrs by macro-dilution test; assay type: functional; in short: as §1
[5] = system: Escherichia coli; test: Antibacterial activity against Escherichia coli after 18 hrs by macro-dilution test; assay type: functional; in short: as §1
[6] = system: Streptococcus pyogenes; test: Antibacterial activity against Streptococcus pyogenes measured at MIC after 18 hrs by halo zone test; assay type: functional; in short: as §2
[7] = system: Salmonella typhimurium; test: Antibacterial activity against Salmonella Typhimurium measured at MIC after 18 hrs by halo zone test; assay type: functional, Salmonella enterica subsp. enterica serovar Typhimurium; in short: as §2
[8] = system: Streptococcus pyogenes; test: Antibacterial activity against Streptococcus pyogenes after 18 hrs by macro-dilution test; assay type: functional; in short: as §1

MIC [1] [µg/mL] | MIC [4] [µg/mL] | MIC [5] [µg/mL] | MIC [8] [µg/mL] | Structure (SMILES) | inhibition zone (IZ) [2] [mm] | inhibition zone (IZ) [3] [mm] | inhibition zone (IZ) [6] [mm] | inhibition zone (IZ) [7] [mm]
256 (≈ 550 µM) | 64 (≈ 138 µM) | 128 (≈ 275 µM) | 128 (≈ 275 µM) | CC(=O)N1N=C(N(C(C)=O)C2CCCCC2)SC1c1cc2cccc(Cl)c2nc1Cl (stereo not given) | 15.23 | 17.39 | 17.73 | 16.72
128 (≈ 329 µM) | 256 (≈ 658 µM) | 256 (≈ 658 µM) | 128 (≈ 329 µM) | Cc1cccc2cc(/C=N/NC(=S)NC3CCCCCCC3)c(Cl)nc12 | 16.61 | 15.78 | 14.45 | 22.51
128 (≈ 369 µM) | 256 (≈ 738 µM) | 128 (≈ 369 µM) | 256 (≈ 738 µM) | S=C(N/N=C/c1cc2ccccc2nc1Cl)NC1CCCCC1 | 17.68 | 12.37 | 12.38 | 15.93
32 (≈ 84.9 µM) | 32 (≈ 84.9 µM) | 64 (≈ 170 µM) | 64 (≈ 170 µM) | Fc1ccc(F)c(NC(=S)N/N=C/c2cc3ccccc3nc2Cl)c1 | 10.13 | 16.75 | 14.07 | 11.56
64 (≈ 152 µM) | 32 (≈ 76.1 µM) | 256 (≈ 609 µM) | 64 (≈ 152 µM) | O=[N+]([O-])c1ccc(NC(=S)N/N=C/c2cc3cccc(Cl)c3nc2Cl)cc1 | – | 19.7 | 15.26 | 15.99
32 (≈ 86.7 µM) | 32 (≈ 86.7 µM) | 64 (≈ 173 µM) | 64 (≈ 173 µM) | Cc1ccccc1NC(=S)N/N=C/c1cc2cccc(C)c2nc1Cl | 15.17 | 14.8 | 18.81 | 13.94
64 (≈ 130 µM) | 64 (≈ 130 µM) | 64 (≈ 130 µM) | 128 (≈ 259 µM) | CC(=O)N1N=C(N(C(C)=O)C2CCCCCCC2)SC1c1cc2cccc(Cl)c2nc1Cl (stereo not given) | 16.36 | 17.62 | 17.94 | 18.54
256 (≈ 671 µM) | 64 (≈ 168 µM) | 256 (≈ 671 µM) | 128 (≈ 336 µM) | S=C(N/N=C/c1cc2cccc(Cl)c2nc1Cl)NC1CCCCC1 | 15.23 | 17.23 | 13.73 | 15.72
256 (≈ 918 µM) | 64 (≈ 230 µM) | 256 (≈ 918 µM) | 128 (≈ 459 µM) | Cc1cccc2cc(/C=N/NC(N)=S)c(Cl)nc12 | – | 12.76 | 17.1 | 18.02
64 (≈ 135 µM) | 64 (≈ 135 µM) | 64 (≈ 135 µM) | 64 (≈ 135 µM) | CC(=O)N(C1=NN(C(C)=O)C(c2cc3cccc(Cl)c3nc2Cl)S1)c1ccc(C)cc1 (stereo not given) | 18.11 | 15.67 | 17.09 | 16.88
256 (≈ 706 µM) | 64 (≈ 176 µM) | 256 (≈ 706 µM) | 64 (≈ 176 µM) | CC(=O)NC1=NN(C(C)=O)C(c2cc3cccc(C)c3nc2Cl)S1 (stereo not given) | 18.34 | 13.66 | 16.77 | 18.08
128 (≈ 385 µM) | 64 (≈ 192 µM) | 128 (≈ 385 µM) | 128 (≈ 385 µM) | S=C(N/N=C/c1cc2ccccc2nc1Cl)NC1CCCC1 | 21.12 | 19.52 | 21.07 | 22.58
64 (≈ 132 µM) | 64 (≈ 132 µM) | 64 (≈ 132 µM) | 64 (≈ 132 µM) | CC(=O)N(C1=NN(C(C)=O)C(c2cc3cccc(C)c3nc2Cl)S1)c1ccc([N+](=O)[O-])cc1 (stereo not given) | 13.03 | 16.54 | 15.27 | 19.16
128 (≈ 271 µM) | 256 (≈ 541 µM) | 256 (≈ 541 µM) | 256 (≈ 541 µM) | CC(=O)N1N=C(N(C(C)=O)C2CCCCCCC2)SC1c1cc2cccc(C)c2nc1Cl (stereo not given) | 19 | 18.77 | 15.45 | 17.84
64 (≈ 129 µM) | 64 (≈ 129 µM) | 64 (≈ 129 µM) | 64 (≈ 129 µM) | CC(=O)N(C1=NN(C(C)=O)C(c2cc3cccc(Cl)c3nc2Cl)S1)c1cc(F)ccc1F (stereo not given) | 16.45 | 12.99 | 13.92 | 17.59
32 (≈ 86.7 µM) | 32 (≈ 86.7 µM) | 64 (≈ 173 µM) | 64 (≈ 173 µM) | Cc1ccc(NC(=S)N/N=C/c2cc3cccc(C)c3nc2Cl)cc1 | 18.67 | 19.24 | 17.65 | 17.18
128 (≈ 284 µM) | 64 (≈ 142 µM) | 128 (≈ 284 µM) | 64 (≈ 142 µM) | CC(=O)N1N=C(N(C(C)=O)C2CCCC2)SC1c1cc2cccc(Cl)c2nc1Cl (stereo not given) | 18.18 | 18.03 | 14.15 | 15.17
256 (≈ 709 µM) | 128 (≈ 355 µM) | 128 (≈ 355 µM) | 256 (≈ 709 µM) | Cc1cccc2cc(/C=N/NC(=S)NC3CCCCC3)c(Cl)nc12 | 21.27 | 12.75 | 11.08 | 15.66
64 (≈ 183 µM) | 64 (≈ 183 µM) | 64 (≈ 183 µM) | 64 (≈ 183 µM) | CC(=O)NC1=NN(C(C)=O)C(c2cc3ccccc3nc2Cl)S1 (stereo not given) | 17.76 | 15.67 | 16.97 | 13.42
256 (≈ 663 µM) | 64 (≈ 166 µM) | 32 (≈ 82.9 µM) | 64 (≈ 166 µM) | O=[N+]([O-])c1ccc(NC(=S)N/N=C/c2cc3ccccc3nc2Cl)cc1 | 13.27 | 13.46 | 12.25 | –
128 (≈ 297 µM) | 128 (≈ 297 µM) | 128 (≈ 297 µM) | 64 (≈ 149 µM) | CC(=O)N1N=C(N(C(C)=O)C2CCCC2)SC1c1cc2cccc(C)c2nc1Cl (stereo not given) | 16.08 | 19 | 17.71 | 15.13
64 (≈ 149 µM) | 256 (≈ 594 µM) | 128 (≈ 297 µM) | 256 (≈ 594 µM) | CC(=O)N1N=C(N(C(C)=O)C2CCCCC2)SC1c1cc2ccccc2nc1Cl (stereo not given) | 15.63 | 14.03 | 17.38 | 14.59
256 (≈ 738 µM) | 256 (≈ 738 µM) | 256 (≈ 738 µM) | 256 (≈ 738 µM) | Cc1cccc2cc(/C=N/NC(=S)NC3CCCC3)c(Cl)nc12 | 16.97 | 20.04 | 18.71 | 17.44
256 (≈ 575 µM) | 128 (≈ 288 µM) | 256 (≈ 575 µM) | 128 (≈ 288 µM) | CC(=O)N1N=C(N(C(C)=O)C2CCCCC2)SC1c1cc2cccc(C)c2nc1Cl (stereo not given) | 16.75 | 15.42 | 13.09 | 12.01
128 (≈ 348 µM) | 128 (≈ 348 µM) | 256 (≈ 697 µM) | 256 (≈ 697 µM) | S=C(N/N=C/c1cc2cccc(Cl)c2nc1Cl)NC1CCCC1 | 17.18 | 17.68 | 13.15 | 15.17
128 (≈ 483 µM) | 128 (≈ 483 µM) | 256 (≈ 967 µM) | 64 (≈ 242 µM) | NC(=S)N/N=C/c1cc2ccccc2nc1Cl | 17.76 | 11.67 | 16.97 | 12.42
256 (≈ 625 µM) | 256 (≈ 625 µM) | 128 (≈ 313 µM) | 256 (≈ 625 µM) | S=C(N/N=C/c1cc2cccc(Cl)c2nc1Cl)NC1CCCCCCC1 | 17.62 | – | 17.54 | 17.54
128 (≈ 428 µM) | 64 (≈ 214 µM) | 128 (≈ 428 µM) | 64 (≈ 214 µM) | NC(=S)N/N=C/c1cc2cccc(Cl)c2nc1Cl | 15.8 | 21.13 | 19.58 | 16.66
64 (≈ 180 µM) | 256 (≈ 721 µM) | 32 (≈ 90.2 µM) | 64 (≈ 180 µM) | Cc1ccccc1NC(=S)N/N=C/c1cc2ccccc2nc1Cl | 18.84 | – | 16.48 | 14.73

Structure (SMILES) | MIC [1] [µg/mL] | MIC [4] [µg/mL] | MIC [5] [µg/mL] | MIC [8] [µg/mL] | inhibition zone (IZ) [2] [mm] | inhibition zone (IZ) [3] [mm] | inhibition zone (IZ) [6] [mm] | inhibition zone (IZ) [7] [mm]
CC1(C)S[C@@H]2[C@H](NC(=O)[C@H](N)c3ccc(O)cc3)C(=O)N2[C@H]1C(=O)O [AMOXICILLIN] | 32 (≈ 87.6 µM) | 32 (≈ 87.6 µM) | 32 (≈ 87.6 µM) | 32 (≈ 87.6 µM) | 22.05 | 20.85 | 19.57 | 21.82

Source: ChEMBL document CHEMBL1799921, “3-(1,3,4-Thiadiazole-2-yl)quinoline derivatives: synthesis, characterization and anti-microbial activity” (Eur J Med Chem, 2011)
